The chains are these.
B1: tRNA (parent)
chain: GUUCCGUUGGCGUAAUGGUAACGCGUCUCCCUCCUAAGGAGAAGACUGCGGGUUCGAGUCCCGUACGGAACG

Variants at the floor of the assay were thinned out.

The variants in this series derive from B1. The series is described as follows: yeast fitness relative to wild type (ratio to wild type); higher = fitter; tRNA-Arg(CCU), competitive growth, 37 C, YPD. The method, boiled down: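 For this measurement, the tRNA-Arg(CCU) gene was varied by chemical synthesis at a 3% per-site mutation rate across 69 sites, and each variant was placed at the native genomic locus in Saccharomyces cerevisiae. The pooled strains went through a 24-hour competition in YPD at 37°C in six parallel replicates, with amplicons from start and end populations read by 100-nucleotide paired-end sequencing. Darwinian fitness relative to wild type followed from the change in each genotype's frequency. Genotypes needed ≥ 100 starting reads, and estimates < 0.5 were set to 0.5.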
Turning to G6A U13A A14G U32C A42U, the yeast fitness was ≤ 0.5.
As for C22A C34G, the yeast fitness is 0.686.
On to U2C A14G G18A G41A A69C, for which the yeast fitness is ≤ 0.5.
Consider C22A C33A A36U G48A C62G, for which the yeast fitness came out at 0.524.
Next, C4U A15C G67C: 0.54; U13G U35G A40G C66U: 0.526.
On to G25A C27A, for which the yeast fitness was determined as 1.11.
As for G25A C27G, the figure is 0.78.
Take G9A U13A A15G C27U: the yeast fitness is ≤ 0.5.
For A15G G25A C60U G68C, the yeast fitness worked out at 0.561.
As for G9A C24G C34G C61U, the yeast fitness is ≤ 0.5.
For C24U G67C G68A, the yeast fitness came to 0.587.
As to U26A U54A A70U, the yeast fitness is 0.69.
G9U C33U A43U U59G: the yeast fitness came out at 0.676.
With A15U C27A C62U A65C A69C, the yeast fitness was ≤ 0.5.
As for C11U G17A A57G, the figure is ≤ 0.5; as for U3A C11G G17C C24G C46A A65U, ≤ 0.5; as for G12A U16G, 0.815.
For C11A C61G A65C, the yeast fitness is 0.567.
Next, A21G C49A: 0.736; U3C C4U C5G U16C C24G A42C G58A: ≤ 0.5; U13A C49A G63A: ≤ 0.5.
U26A A40C: the yeast fitness worked out at 0.755.
Regarding C4G C5A C11U G18C C46G, the yeast fitness was ≤ 0.5.
Consider C5A G18A C61G U64C, for which the yeast fitness is ≤ 0.5.
Turning to A14U A21G G39C A45G G50U U53C, the yeast fitness is ≤ 0.5.
Turning to G12C C61G C62U, the yeast fitness was determined as 0.605.
Take G18A G25C A69C: the yeast fitness is 0.519.
Turning to G52A C60G, the yeast fitness was ≤ 0.5.
As to A21U C29G A57U A65C, the yeast fitness is ≤ 0.5.
On to C5G C11G C62U, for which the yeast fitness is ≤ 0.5.
A40U A45U U53C: the yeast fitness was 0.684.
As for C4U A36G A69C, the figure is 0.8.
Next, U13C A42C: 0.932; G10A C30A A42G A43U: ≤ 0.5.
Next, U7G C31U G39A C55U G68C: ≤ 0.5.
Regarding A21U U26A C30G A36C A57G, the yeast fitness was ≤ 0.5.
For C4U C30A U53C A70G, the yeast fitness is ≤ 0.5.
C31U A42C G67A: the yeast fitness was determined as 0.628.
As for G38A A70U, the figure is 0.953; as for A14U C46G, 0.612.
Next, A15C U28C: 0.737.
As for C27A A36U A37U A65U A70G, the yeast fitness was ≤ 0.5.
A36U G44A A70G: the yeast fitness is ≤ 0.5.
G9A G52C: the yeast fitness was found to be 0.641.
Consider G9C C34G G52A G56A, for which the yeast fitness is ≤ 0.5.
As for U16C C34G C55A, the figure is 0.58.
Turning to C46A G58C C66U, the yeast fitness turned out to be 0.998.
As for G9A C11G A57U, the yeast fitness is ≤ 0.5.
On to C49G C60G, for which the yeast fitness is 0.64.
In the case of A20G U28A A69C, the yeast fitness is ≤ 0.5.
As for C11A C24A U26A G44C, the figure is ≤ 0.5.
U16C C22G G58A U64G: the yeast fitness was ≤ 0.5.
As for C24U C31U C49U, the figure is 0.874.
Turning to U8A U19C A21C G39C, the yeast fitness is ≤ 0.5.
Regarding G18C C49G, the yeast fitness turned out to be 0.734.
Consider C22U C24G C30U G44A G56A, for which the yeast fitness is ≤ 0.5.
With C11A U32C G67A, the yeast fitness was 0.606.
C22U A42G: the yeast fitness was 0.794.
For the variant G52C, the yeast fitness was found to be 0.635.
For the variant C5G A14G C24G A40U G48C C60U A69C, the yeast fitness worked out at 0.601.
Take C33G C60U A69U: the yeast fitness was ≤ 0.5.
G10C A21U C22G G67C: the yeast fitness amounted to 0.765.
In the case of U3G A37U, the yeast fitness was 0.683.
With G12A A20U A42C G68A, the yeast fitness turned out to be 0.519.
On to U3A G68C A69C, for which the yeast fitness is ≤ 0.5.
Next, C31G C61U G67A: ≤ 0.5.
Take C5G U16A C33A: the yeast fitness was ≤ 0.5.
Next, U8A G18A G25A C33U G51A G56A C66U: ≤ 0.5; U2G C29U C49G C55G G63C: ≤ 0.5; A15C U26G U28C A37G G41A C49G: 0.59.
For G6C A14C G44C C62G, the yeast fitness is ≤ 0.5.
Turning to A15C A43G, the yeast fitness stood at 0.689.
Next, G6A A14C C24U: 0.597; C31G A42G U47G: 0.573; U16C C22A C24A U26C: ≤ 0.5.
Consider U2A C11G C34U A42U G68A, for which the yeast fitness is ≤ 0.5.
Consider C4U U26C A36C, for which the yeast fitness was ≤ 0.5.
Turning to G9A C27G A40G, the yeast fitness worked out at 0.53.
Turning to A21U C55G G56C, the yeast fitness is ≤ 0.5.
With C5U U19G G23A C46A, the yeast fitness is ≤ 0.5.
In the case of U26C G44A, the yeast fitness is 0.945.
With C5U G63C, the yeast fitness is 0.664.
As for U13A A40C A70U, the yeast fitness was ≤ 0.5.
As to C27U C46A, the yeast fitness worked out at 0.942.
As for C5G U47A C62G G63A, the figure is ≤ 0.5.
With U2A A20C A37G, the yeast fitness came to 0.529.
Take C4U A21G U47C A70G: the yeast fitness was ≤ 0.5.
In the case of C4U G23A U26A A45C, the yeast fitness is ≤ 0.5.
In the case of C27G C49U U54G, the yeast fitness was ≤ 0.5.
On to A21U C55U, for which the yeast fitness came to 0.607.
Regarding A14U G52A G63C G67C A69U, the yeast fitness was ≤ 0.5.
On to C5A U26A C33A A43C G56C, for which the yeast fitness was found to be 0.597.
With A43G G50A G51A C62U, the yeast fitness was ≤ 0.5.
For the variant C27U C29U, the yeast fitness was determined as 0.792.
With U2A A45C A70C, the yeast fitness is 0.758.
In the case of A20U A36G C55G G56A, the yeast fitness was ≤ 0.5.
With G12A G18C A42U, the yeast fitness was determined as 0.65.
As to C34G A37C G63A, the yeast fitness was ≤ 0.5.
Turning to G23C C29A A45U, the yeast fitness is ≤ 0.5.
For C11G C29U U35C A36C, the yeast fitness was ≤ 0.5.
C4U C31G A65U G67C: the yeast fitness was ≤ 0.5.
On to U3C U13G C24U, for which the yeast fitness worked out at 0.559.
C22G C27G C29G C34A A43U A69C: the yeast fitness was ≤ 0.5.
For the variant C34U G48C C66U, the yeast fitness was 0.635.
As for G9A A57U C66U, the yeast fitness was determined as 0.548.
Turning to C11G A21U U26C U53G, the yeast fitness was 0.696.
As for U3C G12C A37U G51A C62U, the figure is 0.607.
Regarding A15C C30A A42C G56A C60G, the yeast fitness was ≤ 0.5.
With A15U A20C G67U, the yeast fitness amounted to 0.605.
For C4U G17C U47C C49A, the yeast fitness was ≤ 0.5.
Take A36C G52A C61A: the yeast fitness is ≤ 0.5.
Take C11A A15G C61U: the yeast fitness was 0.528.
G23A G67A: the yeast fitness was found to be 0.841.
As for C11U U19G G51C C66A, the figure is 0.578.
Next, A15C A20U C31G: 0.562; U2G C24G C49A: ≤ 0.5; C24G U35C: ≤ 0.5.
On to U3C A40G C62U A65U, for which the yeast fitness was ≤ 0.5.
On to U7C C34G A45G C60U A69U, for which the yeast fitness was ≤ 0.5.
Next, C4U C33A C61U: 0.597; U7A A37G: 0.585.
U7C C55U: the yeast fitness is 0.847.
On to G41C C46A, for which the yeast fitness was determined as 0.982.
Turning to G17A A65C, the yeast fitness is 0.733.
For U3G U47A G68C, the yeast fitness was ≤ 0.5.
With U47A G48C G51A C61A, the yeast fitness is ≤ 0.5.
On to U3C A37U G52A, for which the yeast fitness is ≤ 0.5.
In the case of A37G C55U G56A C66G, the yeast fitness is ≤ 0.5.
Turning to G9A A36U G39A U54A, the yeast fitness was ≤ 0.5.
For U2C C24G C30U C62U, the yeast fitness was ≤ 0.5.
As for A37U C62U, the yeast fitness stood at 0.859.
On to C5G G9C A42G U54C, for which the yeast fitness was 0.641.
Regarding G6A C11A A15G C49G G51C G68A, the yeast fitness was ≤ 0.5.
On to C5U U16C A36G, for which the yeast fitness amounted to 0.73.
G12A C27U C33U U47A A70C: the yeast fitness was ≤ 0.5.
On to A14G C62A, for which the yeast fitness was found to be 0.533.
As to C5U C22U C24A G56C U59G, the yeast fitness is ≤ 0.5.
For the variant G51A A69U, the yeast fitness was 0.738.
As to G9A A15G A20U U28C, the yeast fitness is 0.551.
As for C24G C34U U35A A42C C66A, the figure is ≤ 0.5.
For G6A C31G, the yeast fitness was 0.975.
Regarding A40C A43U C60U, the yeast fitness turned out to be 0.588.
In the case of G23A G48C, the yeast fitness was found to be 0.759.
Next, G10A A45C: 0.66.
Next, C4A C11U G41A C60G A65G: ≤ 0.5; U16A G38A A65G C66G: ≤ 0.5.
Next, U2C C49G G58A: ≤ 0.5; C55U A70C: 0.938; C33A A36C G48A C66G: ≤ 0.5.
Turning to G10A C22G C27U G56A C66G, the yeast fitness turned out to be 0.504.
As for U26A U53A, the figure is 0.557.
Take A36G C60A C61G A65U: the yeast fitness is ≤ 0.5.
As to C11G A69C, the yeast fitness turned out to be 0.683.
On to C24U G48C C62A, for which the yeast fitness worked out at 0.579.
Regarding G9C G58C U59A C60U, the yeast fitness is ≤ 0.5.
For the variant C30G U35C A42G C49U G56A G58A A70C, the yeast fitness was determined as 0.591.
Regarding G10A A65G A70C, the yeast fitness came to 0.65.
As to G12A A40C A69C, the yeast fitness was 0.757.
Consider G6A A20U C62G C66G, for which the yeast fitness is ≤ 0.5.
For U16C C22U C24U C29U C60U, the yeast fitness came to 0.551.
For U16C A36U G44C A65C, the yeast fitness was ≤ 0.5.
Consider G17C C31G A42C C66U, for which the yeast fitness was ≤ 0.5.
As for C24G C60A G67A, the figure is 0.693.
On to A21U C33G G58A C66U, for which the yeast fitness is ≤ 0.5.
For the variant G10A A20C A57C, the yeast fitness is ≤ 0.5.
Next, G10A U53G C60A G68U A69C: ≤ 0.5.

(Values after the RNAGym collection of RNA variant scans (doi:10.1126/science.aae0568).)
